The structures appear in SMILES notation. Active and inactive are the calls of the source. No cut-off for these calls is given here.

The experiment has as its system Escherichia coli. In words: Inhibition of [3H]norepinephrine binding to Escherichia coli Qsec by liposome-based scintillation counting assay. Summed up: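 Liposomes reconstituted with QseC were loaded with tritiated norepinephrine (5 μM) by freeze-thaw in liquid N2 and held 10 min at room temperature, so unbound signal could diffuse out. They were pelleted at 12,000g for 5 min and counted for tritium. Counts were normalized to liposomes loaded with 5 μM tyrosine. Compound was tested at 5 pM and 5 fM.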

In the case of `Cc1ccc(N(CC2=NCCN2)c2cccc(O)c2)cc1`, the result was Active.
In the case of `CC(C)NCC(O)COc1cccc2ccccc12` (configuration not stated), the result was inactive.

The values above are taken from ChEMBL document CHEMBL1152867, “Targeting QseC signaling and virulence for antibiotic development” (Science, 2008).
